# Test results from ChEMBL document CHEMBL4007460, “17β-Hydroxywithanolides as Sensitizers of Renal Carcinoma Cells to Tumor Necrosis Factor-α Related Apoptosis Inducing Ligand (TRAIL) Mediated Apoptosis: Structure-Activity Relationships” (J Med Chem, 2017).
# pIC50: −log10 of the molar value. Activity calls are given as the source filed them. The calls are words filed in the database; no cut-off is given here.
# Columns and labels:
# ACHN [1] = experiment: Sensitization of TRAIL-induced apoptosis in human ACHN cells assessed as reduction in cell viability preincubated for 2 hrs followed by addition of TRAIL measured after 18 hrs by MTS assay; format: functional, cell-based
# Summary of the method: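 ACHN cells were seeded at 5000/well and rested overnight at 37 °C, in RPMI with 5% FCS, glutamine, NEAA, pyruvate, HEPES and 2-mercaptoethanol. Compound pretreatment ran 2 h, then TRAIL was added to 50 ng/mL for 18 h at 37 °C. Viability was read by MTS (2 h, A490). IC50 values (cell number reduced 50%) came from dose-response curves; triplicates, at least 3 independent experiments, ± SD.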
# CAKI-1 = experiment: Sensitization of TRAIL-induced apoptosis in human Caki1 cells assessed as reduction in cell viability at 125 to 500 nM preincubated for 2 hrs followed by addition of TRAIL measured after 18 hrs by MTS assay; format: functional, cell-based
# Summary of the method: (§1)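 Caki-1, SN12C or UO-31 renal cells seeded 5000/well, grown overnight at 37 °C, pretreated with compound across a concentration range for 2 h, then TRAIL 50 ng/mL added for 18 h more at 37 °C. Medium: RPMI, 5% FCS with supplements. Viable cells by MTS (2 h, A490); growth inhibition = (media − treatment)/media ×100. Triplicate, ≥3 experiments.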
# SN12C = experiment: Sensitization of TRAIL-induced apoptosis in human SN12C cells assessed as reduction in cell viability at 125 to 500 nM preincubated for 2 hrs followed by addition of TRAIL measured after 18 hrs by MTS assay; format: functional, cell-based; summary of the method: as §1
# UO-31 = experiment: Sensitization of TRAIL-induced apoptosis in human UO31 cells assessed as reduction in cell viability at 125 to 500 nM preincubated for 2 hrs followed by addition of TRAIL measured after 18 hrs by MTS assay; format: functional, cell-based; summary of the method: as §1
# ACHN [2] = experiment: Reduction cFLIP level in human ACHN cells at 500 nM after 18 hrs by Western blot analysis; format: functional, cell-based
# Summary of the method: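 ACHN cells (RPMI, 5% FBS) plated 1.5×10^6/well, grown overnight at 37 °C, then exposed to compound at 500 nM for 18 h. Lysed in RIPA with protease/phosphatase inhibitors and zVAD-FMK; 20 μg protein per lane immunoblotted with anti-FLIP (7F10); GAPDH as loading control.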
# ACHN [3] = experiment: Sensitization of TRAIL-induced apoptosis in human ACHN cells assessed as increase in caspase8 activation at 125 to 1000 nM preincubated for overnight followed by addition of TRAIL for 90 mins measured after 18 hrs by Western blot analysis; format: functional, cell-based
# Summary of the method: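 ACHN cells plated 1.5×10^6/well, grown overnight, treated overnight (18 h) with compound at 125–1000 nM, then TRAIL for 90 min before RIPA lysis (with zVAD-FMK). 20 μg protein immunoblotted for pro- and cleaved caspase-8 and caspase-3; GAPDH loading control. TRAIL given as 200 ng/mL in methods, 50 ng/mL in legend.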
# ACHN [4] = experiment: Cytotoxicity in human ACHN cells assessed as viable cells at 1250 to 5000 nM after 48 hrs by MTS assay; format: cell-based; conditions: 5 µM
# ACHN [5] = experiment: Induction of CHOP expression in human ACHN cells at 2.5 to 5 uM measured after 24 hrs by Western blotting method; format: functional, cell-based
# ACHN [6] = experiment: Induction of BIP expression in human ACHN cells at 2.5 to 5 uM measured after 24 hrs by Western blotting method; format: functional, cell-based
# ACHN [7] = experiment: Induction of HSP70 expression in human ACHN cells at 2.5 to 5 uM measured after 24 hrs by Western blotting method; format: functional, cell-based
# ACHN [8] = experiment: Cytotoxicity in human ACHN cells assessed as reduce cell number after 48 hrs by MTS assay; format: cell-based
# Summary of the method: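 ACHN cells exposed to compound for 48 h at 37 °C; viable cell number by MTS read-out. Triplicate determinations; IC50 (concentration reducing cell number by 50%) from 3 independent experiments, ± SD.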
# [9] = Glutathione reactivity in DMSO assessed as formation of MIchael adduct with GSH at pH 7.4 after 24 hrs in presence of NAC by HPLC method
# Summary of the method: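 Withanolide (2.12 μM in DMSO, 0.5 mL) mixed with equal volume of 4.24 μM GSH or NAC solution at pH 7.4, 37 °C. Aliquots taken at 0, 0.5, 2, 4, 8, 24 h, stored −80 °C; unreacted withanolide quantified by C18 HPLC (H2O with 40 mM NH4OAc–MeOH gradient, UV 230 nm) using peak area.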
# ACHN [10] = experiment: Induction of DR5 expression in human ACHN cells by Western blotting method; format: functional, cell-based
# ACHN [11] = experiment: Reduction cFLIP level in human ACHN cells at 125 to 1000 nM after 18 hrs by Western blot analysis
# ACHN [12] = experiment: Reduction cFLIP level in human ACHN cells at 125 to 1000 nM after 16 hrs by Western blot analysis; format: functional, cell-based
# ACHN [13] = experiment: Sensitization of TRAIL-induced apoptosis in human ACHN cells assessed as increase in caspase8 activation at 125 to 1000 nM preincubated for overnight followed by addition of TRAIL for 90 mins measured after 6 hrs by Western blot analysis; format: functional, cell-based
smiles,measurement,setting,value
CC1=C(C)C(=O)O[C@@H]([C@](C)(O)[C@]2(O)CC[C@@]3(O)[C@@H]4C[C@H]5O[C@]56CC=CC(=O)[C@]6(C)[C@H]4CC[C@]23C)C1 [WITHANOLIDE E],pIC50,ACHN [1],6.31
same,Activity,CAKI-1,Active
same,Activity,SN12C,Active
same,Activity,UO-31,Active
same,Activity,ACHN [2],Active
same,Activity,ACHN [3],Active
same,Activity,ACHN [4],Non-Toxic
same,Activity,ACHN [5],inactive
same,Activity,ACHN [6],inactive
same,Activity,ACHN [7],inactive
same,Activity,ACHN [8],Toxic
same,Activity,[9],Active
same,Activity,ACHN [10],inactive
COC(=O)O[C@H]1C=CC(=O)[C@]2(C)[C@H]3CC[C@]4(C)[C@](O)([C@@](C)(O)[C@H]5CC(C)=C(C)C(=O)O5)CC[C@@]4(O)[C@@H]3C[C@H]3O[C@]132,pIC50,ACHN [1],6.95
same,Activity,ACHN [2],Active
same,Activity,ACHN [8],Toxic
same,Activity,[9],Active
CC(=O)O[C@@H]1C=CC(=O)[C@]2(C)[C@H]3CC[C@]4(C)[C@](O)([C@@](C)(O)[C@H]5CC(C)=C(C)C(=O)O5)CC[C@@]4(O)[C@@H]3C[C@H]3O[C@]132,pIC50,ACHN [1],7.05
same,Activity,ACHN [8],Toxic
same,Activity,[9],Active
CC1=C(CO)C(=O)O[C@@H]([C@@H](C)[C@H]2CC[C@H]3[C@@H]4C[C@H]5O[C@]56[C@@H](O)C=CC(=O)[C@]6(C)[C@H]4CC[C@]23C)C1 [WITHAFERIN A],pIC50,ACHN [1],< 5.70
same,Activity,CAKI-1,inactive
same,Activity,SN12C,inactive
same,Activity,UO-31,inactive
same,Activity,ACHN [3],inactive
same,Activity,ACHN [4],Toxic
same,Activity,ACHN [5],Active
same,Activity,ACHN [6],Active
same,Activity,ACHN [7],Active
same,Activity,[9],Active
same,Activity,ACHN [10],inactive
same,Activity,ACHN [11],inactive
CC(=O)OCC1=C(C)C[C@H]([C@@H](C)[C@H]2CC[C@H]3[C@@H]4C[C@H]5O[C@]56[C@H](OC(C)=O)C=CC(=O)[C@]6(C)[C@H]4CC[C@]23C)OC1=O,Activity,ACHN [12],inactive
same,Activity,ACHN [5],Active
same,Activity,ACHN [6],Active
same,Activity,ACHN [7],Active
CC(=O)O[C@H]1C=CC(=O)[C@]2(C)[C@H]3CC[C@]4(C)[C@](O)([C@@](C)(O)[C@H]5CC(C)=C(C)C(=O)O5)CC[C@@]4(O)[C@@H]3C[C@H]3O[C@]132,pIC50,ACHN [1],7.12
same,Activity,ACHN [2],Active
same,Activity,ACHN [8],Toxic
same,Activity,[9],Active
CC(=O)OC[C@]12CC[C@H]3[C@@H](C[C@H]4O[C@]45CC=CC(=O)[C@]35C)[C@]1(O)CC[C@@]2(O)[C@@](C)(O)[C@H]1CC(C)=C(C)C(=O)O1,pIC50,ACHN [1],6.79
same,Activity,CAKI-1,Active
same,Activity,SN12C,Active
same,Activity,UO-31,Active
same,Activity,ACHN [2],Active
same,Activity,ACHN [3],Active
same,Activity,ACHN [13],Active
same,Activity,ACHN [4],Non-Toxic
same,Activity,ACHN [5],inactive
same,Activity,ACHN [6],inactive
same,Activity,ACHN [7],inactive
same,Activity,ACHN [8],Toxic
same,Activity,[9],Active
same,Activity,ACHN [10],inactive
CO[C@H]1CC(=O)[C@]2(C)[C@H]3CC[C@]4(COC(C)=O)[C@](O)([C@@](C)(O)[C@H]5CC(C)=C(C)C(=O)O5)CC[C@@]4(O)[C@@H]3C[C@H]3O[C@]32C1,pIC50,ACHN [1],< 5.40
CC1=C(C)C(=O)O[C@@H]([C@](C)(O)[C@]2(O)CC[C@@]3(O)[C@@H]4C[C@H]5O[C@]56[C@@H](O)[C@@H](N=[N+]=[N-])CC(=O)[C@]6(C)[C@H]4CC[C@]23C)C1,pIC50,ACHN [1],5.74
CC(=O)OC[C@]12CC[C@H]3[C@@H](C[C@@H]4O[C@@]45CC=CC(=O)[C@]35C)[C@]1(O)CC[C@@]2(O)[C@@](C)(O)[C@H]1CC(C)=C(C)C(=O)O1,pIC50,ACHN [1],< 5.40
same,Activity,[9],inactive
CC(=O)OCC1=C(C)C(=O)O[C@@H]([C@](C)(O)[C@]2(O)C[C@H](OC(C)=O)[C@@]3(O)[C@@H]4CC=C5CC=CC(=O)[C@]5(C)[C@H]4CC[C@@]32COC(C)=O)C1,pIC50,ACHN [1],< 5.40
CC(=O)OC[C@]12CC[C@H]3[C@@H](CC=C4CC=CC(=O)[C@@]43C)[C@]1(O)[C@@H](OC(C)=O)C[C@@]2(O)[C@@](C)(O)[C@H]1CC(CO[C@@H]2O[C@H](CO)[C@@H](O)[C@H](O)[C@H]2O)=C(C)C(=O)O1,pIC50,ACHN [1],< 5.40
CC(=O)OC[C@]12CC[C@H]3[C@@H](C[C@H]4O[C@]45CCCC(=O)[C@]35C)[C@]1(O)CC[C@@]2(O)[C@@](C)(O)[C@H]1CC(C)=C(C)C(=O)O1,pIC50,ACHN [1],< 5.40
CC(=O)OC[C@]12CC[C@H]3[C@@H](CC=C4CC=CC(=O)[C@@]43C)[C@]1(O)[C@@H](OC(C)=O)C[C@@]2(O)[C@@](C)(O)[C@H]1CC(C)=C(C)C(=O)O1,pIC50,ACHN [1],< 5.40
CC1=C(C)C(=O)O[C@@H]([C@](C)(O)[C@]2(O)CC[C@@]3(O)[C@@H]4C[C@H]5O[C@]56[C@@H](OC(=O)n5ccnc5)C=CC(=O)[C@]6(C)[C@H]4CC[C@]23C)C1,pIC50,ACHN [1],6.63
CC1=C(C)C(=O)O[C@@H]([C@](C)(O)[C@]2(O)CC[C@@]3(O)[C@@H]4C[C@H]5O[C@]56[C@H](O)C=CC(=O)[C@]6(C)[C@H]4CC[C@]23C)C1,pIC50,ACHN [1],7.17
same,Activity,CAKI-1,Active
same,Activity,SN12C,Active
same,Activity,UO-31,Active
same,Activity,ACHN [2],Active
same,Activity,ACHN [3],Active
same,Activity,ACHN [4],Non-Toxic
same,Activity,ACHN [8],Toxic
same,Activity,[9],Active
same,Activity,ACHN [10],inactive
CC1=C(C)C(=O)O[C@@H]([C@](C)(O)[C@]2(O)CC[C@@]3(O)[C@@H]4C[C@H]5O[C@]56[C@@H](O)C=CC(=O)[C@]6(C)[C@H]4CC[C@]23C)C1,pIC50,ACHN [1],6.25
same,Activity,ACHN [8],Toxic
same,Activity,[9],Active
CC1=C(C)C(=O)O[C@@H]([C@](C)(O)[C@]2(O)CC[C@@]3(O)[C@@H]4C[C@H]5O[C@]56CCCC(=O)[C@]6(C)[C@H]4CC[C@]23CO)C1,pIC50,ACHN [1],< 5.40
